From ChEMBL document CHEMBL1147607, “Side-chain length is important for shogaols in protecting neuronal cells from beta-amyloid insult” (2004) come the findings set out here.

For one test, the system named is PC-12. The experiment in a line: Effective dose to protect PC12 cells from beta-Amyloid (BA) insult was determined using MTT reduction assay. In kind it is functional. The following applies: Rattus norvegicus, read-out: ED50 (the source's name). A digest of the protocol: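 PC12 cells in high-glucose DMEM with 10% horse serum, 5% fetal calf serum and 1% penicillin/streptomycin were plated overnight. They were then co-incubated 24 h with βA(1-42) (DMSO stock) and test compound at five concentrations, final DMSO <1%. MTT was added for 1 h at 37 °C, then lysing buffer overnight at 37 °C, and OD read at 570 nm. Viability was referenced to DMSO-only and βA-only wells. ED50 came from dose–response curves; curcumin was the positive control.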

In the next test the test system is IMR-32. Put plainly: Effective dose to protect IMR-32 cells from beta-Amyloid (BA) insult was determined using MTT reduction assay. The test is classed as functional. The following applies: Homo sapiens, read-out: ED50 (the source's name). A digest of the protocol: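 IMR-32 human neuroblastoma cells in Minimum Essential Medium with Earle's salts and L-glutamine, 10% fetal bovine serum and 1% penicillin/streptomycin were run as in the PC12 protocol. Cells were co-exposed 24 h to βA(1-42) and test compound at five concentrations, final DMSO <1%. MTT was reduced for 1 h at 37 °C, then lysed overnight, with OD read at 570 nm. ED50 came from dose–response curves.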

The structures appear in SMILES notation.

With `CCCCCC/C=C/C(=O)CCc1ccc(O)c(OC)c1`, the EC50 came to 8.6 µM in the test on PC-12 and 12 µM in the test with IMR-32.

With `CCCCCCCCC/C=C/C(=O)CCc1ccc(O)c(OC)c1`, the figures for the EC50 in the test with PC-12 and in the test on IMR-32 were 1.8 µM and 3.3 µM, respectively.

For `CCCCCCCC/C=C/C(=O)CCc1ccc(O)c(OC)c1`, the EC50 in the test with PC-12 stood at 4.4 µM; in the test with IMR-32, 6.2 µM.

In the case of `CCCC/C=C/C(=O)CCc1ccc(O)c(OC)c1`, the EC50 is 29 µM with PC-12 and 37.4 µM in the test with IMR-32.

For the molecule `CCCCCCCCCCC/C=C/C(=O)CCc1ccc(O)c(OC)c1`, the EC50 with PC-12 is 0.2 µM; in the test on IMR-32 it was 0.5 µM.

`CCCCCCC/C=C/C(=O)CCc1ccc(O)c(OC)c1`: the EC50 in the test on PC-12 worked out at 5.9 µM; in the test with IMR-32 it was 8.8 µM.

For the molecule `CCC/C=C/C(=O)CCc1ccc(O)c(OC)c1`, the EC50 in the test on PC-12 is 45.9 µM; with IMR-32, 61.2 µM.

Regarding `CCCCCCCCCC/C=C/C(=O)CCc1ccc(O)c(OC)c1`, the values for the EC50 in the test on PC-12 and in the test on IMR-32 were 0.5 µM and 1.4 µM, respectively.

Consider `COc1cc(/C=C/C(=O)CC(=O)/C=C/c2ccc(O)c(OC)c2)ccc1O` [CURCUMIN], for which the values for the EC50 in the test with PC-12 and in the test on IMR-32 were 17.1 µM and 23.9 µM, respectively.

For the molecule `CCCCC/C=C/C(=O)CCc1ccc(O)c(OC)c1` [SHOGAOL], the EC50 in the test with PC-12 was determined as 16.3 µM; with IMR-32 it was 24.2 µM.

Turning to `COc1cc(CCC(C)=O)ccc1O` [ZINGERONE], the EC50 in the test with PC-12 and with IMR-32 was above 129 µM in each case.
